Assay results: ChEMBL document CHEMBL1152344, “Anti-coxsackie virus B3 norsesquiterpenoids from the roots of Phyllanthus emblica” (J Nat Prod, 2009); call rule not given here
Converted amounts (≈) assume the structure as drawn.

What was measured:
Coxsackievirus B3 = test: Antiviral activity against Coxsackie virus B3 […] infected in human HeLa cells assessed as reduction of virus-induced cytopathic effect by MTT assay; assay type: functional, organism-based, Nancy
How it was run: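 HeLa monolayers were exposed to 100 TCID₅₀ of CVB3 […] together with serial 2-fold compound dilutions below CC₅₀, in DMEM with 2% serum. Uninfected and untreated infected wells served as controls. Plates were kept at 37 °C in humidified CO₂ until virus control CPE peaked, then read by MTT. IC₅₀ is the concentration reducing CPE by 50%, as mean of three independent experiments.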

[1] = Cytotoxicity against human HeLa cells after 48 hrs by MTT assay; assay type: cell-based
How it was run: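 HeLa monolayers were treated with compound at 200–6.25 µg/mL in DMEM with 2% serum for 48 h at 37 °C. MTT (0.5 mg/mL in PBS) was added for 4 h, then DMSO for 30 min at room temperature, and OD was read at 570/630 nm. CC₅₀ was taken from the mean dose-response curve of three independent experiments.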

[2] = Therapeutic index, CC50 for human HeLa cells to IC50 for Coxsackie virus B3 […]; assay type: cell-based; conditions: read-out: Ratio CC50/IC50
How it was run: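 TI is CC₅₀ divided by IC₅₀. CC₅₀ comes from a 48 h HeLa MTT viability assay; IC₅₀ comes from an MTT-read CPE-inhibition assay with 100 TCID₅₀ CVB3 […] in HeLa cells. Both use DMEM with 2% serum at 37 °C and are means of three independent experiments.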

[3] = Enterovirus B, Nancy, HeLa, read-out: IC50

| Compound | IC50 (Coxsackievirus B3; hela) | CC50 at 48 h [1] [µg/mL] | IC50 (Coxsackievirus B3; [3]) [µg/mL] | selectivity ratio [2] |
| --- | --- | --- | --- | --- |
| C[C@@H]1CO[C@@]2(C[C@@H]1OC(=O)c1ccc(O)cc1)O[C@@H]1C[C@@H](C(=O)O[C@@H]3O[C@H](CO)[C@@H](O)[C@H](O)[C@H]3O[C@@H]3O[C@H](CO)[C@@H](O)[C@H](O)[C@H]3O)C[C@@H](O)[C@]1(O)C2=O [4'-HYDROXYPHYLLAEMBLICIN B] | Not Active |  |  |  |
| COC(=O)[C@H]1C[C@@H](O)[C@]2(O)C(=O)[C@]3(C[C@H](OC(=O)c4ccccc4)[C@H](C)CO3)O[C@@H]2C1 [PHYLLAEMBLIC ACID METHY ESTER] |  | 214 (≈ 492 µM) | 21.8 (≈ 50.2 µM) | 9.8 |
| C[C@@H]1CO[C@@]2(C[C@@H]1OC(=O)c1ccccc1)O[C@@H]1C[C@@H](C(=O)O)C[C@@H](O)[C@]1(O)C2=O [PHYLLAEMBLIC ACID] | Not Active |  |  |  |
| C[C@@H]1CO[C@@]2(C[C@@H]1OC(=O)c1ccccc1)O[C@@H]1C[C@@H](C(=O)O[C@@H]3O[C@H](CO)[C@@H](O)[C@H](O)[C@H]3O)C[C@@H](O)[C@]1(O)C2=O [PHYLLAEMBLICIN A] | Not Active |  |  |  |
| C[C@@H]1CO[C@@]2(C[C@@H]1OC(=O)c1ccccc1)O[C@@H]1C[C@@H](C(=O)O[C@@H]3O[C@H](CO)[C@@H](O)[C@H](O)[C@H]3O[C@@H]3O[C@H](CO)[C@@H](O)[C@H](O)[C@H]3O)C[C@@H](O)[C@]1(O)C2=O [PHYLLAEMBLICIN B] |  | 50.2 (≈ 67.4 µM) | 7.8 (≈ 10.5 µM) | 6.4 |
| C[C@@H]1CO[C@@]2(C[C@@H]1OC(=O)c1ccccc1)O[C@@H]1C[C@@H](C(=O)O[C@@H]3O[C@H](CO)[C@@H](O)[C@H](O)[C@H]3O[C@@H]3O[C@H](CO)[C@@H](O)[C@H](O)[C@H]3O[C@@H]3OC[C@@H](O)[C@@H](O)[C@@H]3O)C[C@@H](O)[C@]1(O)C2=O [PHYLLAEMBLICIN C] |  | 67.7 (≈ 77.2 µM) | 11 (≈ 12.5 µM) | 6.2 |
| C[C@@H]1CO[C@@]2(C[C@@H]1OC(=O)c1ccccc1)O[C@@H]1C[C@@H](C(=O)O[C@@H]3O[C@H](CO)[C@@H](O)[C@H](O)[C@H]3O[C@@H]3O[C@H](CO)[C@@H](O)[C@H](O)[C@H]3O[C@@H]3OC[C@H](O)[C@@H](O)[C@@H]3O)C[C@@H](O)[C@]1(O)[C@H]2O [PHYLLAEMBLICIN E] | Not Active |  |  |  |
| C[C@@H]1CO[C@@]2(C[C@@H]1OC(=O)c1ccccc1)O[C@@H]1C[C@@H](C(=O)OC[C@H]3O[C@@H](O[C@H]4[C@H](OC(=O)[C@H]5C[C@@H](O)[C@]6(O)C(=O)[C@]7(C[C@H](OC(=O)c8ccccc8)[C@H](C)CO7)O[C@@H]6C5)O[C@H](CO)[C@@H](O)[C@@H]4O)[C@H](O)[C@@H](O)[C@@H]3O)C[C@@H](O)[C@]1(O)C2=O [PHYLLAEMBLICIN F] | Not Active |  |  |  |
| NC(=O)c1ncn([C@@H]2O[C@H](CO)[C@@H](O)[C@H]2O)n1 [RIBAVIRIN] |  | 426 (≈ 1740 µM) | 20.3 (≈ 83.1 µM) | 21 |
